Where two headings read alike, the source gives them in different places.
What was measured:
[1] = toxicity in first treatment cycle; type: in vivo, human; conditions: for Neutropenia grade 3–4: No (No. patients) / Neutropenia grade 3–4: Yes (No. patients): cycle 1, RP2D
How it was run: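 Adverse events in cycle 1 were graded by NCI-CTC v3.0. Phase II patients received 330 mg/m2 on days 1, 8 and 15 (6-h) or 500 mg/m2 on days 1 and 15 (24-h) every 28 days. Genotypes were compared by two-sided chi-square.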

[2] = system: ATP-binding cassette G2 (ABCG2/BCRP); conditions: in vitro; ref unpublished data (b4), 26; cited from earlier work
ret proto-oncogene (RET) = conditions: read-out: IC50 RET; panel of 32 kinases; cited from earlier work
aurora-A (AURKA) = conditions: read-out: IC50 aurora-A; cited from earlier work
[3] = system: histone H3 phosphorylation; test: histone H3 phosphorylation in skin biopsies by immunohistochemistry; type: in vivo, human
How it was run: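 Skin biopsies were taken at baseline and 10 min before the end of the first infusion of cycle 1. Phospho-histone H3 was stained by immunohistochemistry, giving the % change in positive cells. AURKB genotypes were compared by t-test/ANOVA.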

[4] = molecular target: vascular endothelial growth factor receptor 3 (FLT4, VEGFR3); conditions: read-out: IC50 FLT4 (VEGFR3); panel of 32 kinases; cited from earlier work
aurora-C (AURKC) = conditions: read-out: IC50 aurora-C; cited from earlier work
aurora-B (AURKB) = conditions: read-out: IC50 aurora-B; cited from earlier work
[5] = molecular target: fms-related tyrosine kinase 3 (FLT3); conditions: read-out: IC50 FLT3; panel of 32 kinases; cited from earlier work
[6] = system: ATP-binding cassette B1 (ABCB1/MDR1); conditions: in vitro; ref unpublished data (b4), 26; cited from earlier work
[7] = pharmacokinetics in phase I cancer patients; type: in vivo, human
How it was run: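 In the phase I trial, the test compound was given IV on days 1, 8 and 15 every 28 days. Doses were 45–400 mg/m2 by 6-h infusion or 250–330 mg/m2 by 3-h infusion. Blood was sampled on days 1–4, 8, 15–18 and 22 of cycle 1. Clearance (L/hour/m2) came from non-compartmental analysis. Genotypes came from TaqMan assays on blood DNA and were compared by t-test/ANOVA.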

[8] = cited from earlier work
[9] = AURKA 91A > T AT, total 6 patients
[10] = AURKA 169G > A GA, total 11 patients
[11] = AURKA 169G > A GG, total 18 patients
[12] = AURKB 893G > A GA, total 8 patients
[13] = FLT3 738C > T CC, total 5 patients
[14] = FLT3 738C > T TT, total 10 patients
[15] = FLT4 1480A > G AG, total 7 patients
[16] = KDR 54G > A AA, total 5 patients
[17] = KDR 54G > A GA, total 16 patients
[18] = KDR 54G > A GG, total 9 patients
[19] = KDR 1192G > A GA, total 3 patients
[20] = KDR −92G > A AG, total 7 patients
[21] = KDR −92G > A GG, total 20 patients
[22] = KDR −604T > C TT, total 6 patients
[23] = RET 135G > A AA, total 3 patients (3 missing)
[24] = RET 135G > A GA, total 8 patients (3 missing)
[25] = RET 37412G > A GA, total 5 patients

Compound: CO[C@@H](C(=O)N1Cc2n[nH]c(NC(=O)c3ccc(N4CCN(C)CC4)cc3)c2C1)c1ccccc1 [Danusertib]
Neutropenia grade 3–4: Yes (No. patients) [1, 9]: 4
Neutropenia grade 3–4: No (No. patients) ([1]; AURKA 91A > T TT, total 4 patients): 4
Neutropenia grade 3–4: No (No. patients) [1, 13]: 4
Neutropenia grade 3–4: Yes (No. patients) [1, 14]: 4
Neutropenia grade 3–4: Yes (No. patients) [1, 18]: 4
Neutropenia grade 3–4: No (No. patients) [1, 20]: 4
substrate for efflux protein ABCG2 [2]: substrate
decrease in histone H3 phosphorylation ([3]; AURKB 893G > A homozygous wild type genotype (GG), SD 13.3%): 91%
substrate for efflux protein ABCB1 [6]: substrate
dose linearity of pharmacokinetics ([8]; over the dose-range studied, phase I): linear pharmacokinetics

From paper PMC3160560 (Investigational New Drugs, 2010)
